# Compound activity deposited in PubChem BioAssay by Johns Hopkins Ion Channel Center.
# MrgX1 PAM = allosterically activates human MrgX1 receptor signaling. MrgX1-HEK293, Fluo-4 calcium flux, FDSS; hits give high values. B-score at 10 µM. 310,000 compounds, 0.63% hits. AID 588675;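 active = plate-corrected calcium response at least 3 library SD above typical, normal starting fluorescence, not activating the receptor alone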;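 also: compound read alongside a low EC10 to EC30 dose of BAM8-22 agonist; peak minus trough fluorescence over baseline measured at the second addition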
# Target sequence (Q96LB2 whole entry, looked up): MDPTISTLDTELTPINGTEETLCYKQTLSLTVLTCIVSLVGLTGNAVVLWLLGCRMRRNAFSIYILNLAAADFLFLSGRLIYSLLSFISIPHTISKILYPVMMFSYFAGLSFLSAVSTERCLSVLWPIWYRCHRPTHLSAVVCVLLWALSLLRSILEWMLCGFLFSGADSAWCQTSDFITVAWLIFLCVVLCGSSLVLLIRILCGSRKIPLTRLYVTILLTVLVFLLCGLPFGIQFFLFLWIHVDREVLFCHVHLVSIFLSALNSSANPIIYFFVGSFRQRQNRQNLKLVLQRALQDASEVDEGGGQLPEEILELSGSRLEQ
# MrgX1 antagonist = antagonists of human MrgX1 receptor | MRGX1-HEK293 calcium flux, Fluo-4, BAM8-22 antagonism; hits give low values | AID 588676 | Q96LB2 | B-score at 10 µM | 310,000 compounds, 1.3% hits;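 active = calcium-response B-score plate-corrected more than 3 library SD below zero, starting fluorescence within 5 deviations, no agonist response on first addition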;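 also: peak minus trough fluorescence over baseline after final BAM8-22 challenge near maximal dose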
# RGS4 act = potentiators or activators of RGS4; B-score at 10 µM; 310,000 compounds, 0.92% hits; HEK293 M3R/inducible RGS4, carbachol calcium flux Fluo4; hits give low values;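 active = B-score of the integrated calcium signal more than 4 SD below the library mean, with starting fluorescence not abnormally high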;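 also: negative B-score means reduced calcium response which marks RGS4 activation or potentiation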
#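 System: HEK293 FlpIn-TREx cells, stable M3R, doxycycline-inducible RGS4. Timing: overnight RGS4 induction, 30 min dye load 37 °C, 20 min compound RT. Also added: carbachol, ECmax concentration. Measured by: Fluo4 fluorescence kinetic imaging of calcium. Evaluation: integrated calcium ratio converted to B score.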
# MrgX1 ag = human MrgX1 receptor agonism, primary screen; Q96LB2; MrgX1-HEK293 cells, Fluo-4 calcium fluorescence, agonist mode; hits give high values; B-score at 10 µM; 310,000 compounds, 0.44% hits; AID 588627;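 active = calcium response B-score plate-corrected fluorescence ratio at least 3 library SD, with starting fluorescence B-score inside 5 SD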
#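 times = overnight plating, then 30 min 37 °C plus 30 min room-temperature dye loading | assay system = stable human MrgX1 HEK293 cell line | input = fifteen thousand cells per well | signal = kinetic calcium dye fluorescence, Fluo-4 NW | dosing = compound delivered in addition one of three | read-out = B-scored fluorescence response ratio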
# RGS4 block = human RGS4 inhibition; P49798; HEK293 M3R/RGS4 inducible, Fluo-4 calcium flux; hits give high values; triggered by carbachol at its EC20; B-score at 10 µM; 310,000 compounds, 0.45% hits; AID 463165;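 active = B-score, a plate-corrected calcium signal, over three deviations above library mean, with baseline fluorescence within five deviations of library mean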;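 also: RGS4 expression induced by doxycycline in cells with stable M3 receptor; B-score is computed from the integrated fluorescence ratio over baseline after carbachol; higher B-score means a larger calcium signal and so more RGS4 inhibition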
# Target sequence (P49798 whole entry, looked up): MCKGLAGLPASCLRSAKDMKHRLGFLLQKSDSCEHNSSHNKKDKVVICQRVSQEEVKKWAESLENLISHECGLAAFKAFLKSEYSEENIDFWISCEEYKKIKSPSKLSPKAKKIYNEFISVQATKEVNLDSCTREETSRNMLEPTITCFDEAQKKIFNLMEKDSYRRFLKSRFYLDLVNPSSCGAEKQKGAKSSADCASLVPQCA
# RGS4 activ val = RGS4 activation, validation assay; shares compounds with RGS4 act; HEK293 M3R/RGS4 inducible, carbachol calcium flux Fluo4; inhibition, % at 10 µM; 1,100 compounds, 89% hits;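 active = inhibition above 3 SD of the buffer control wells, cut at about 41% in these data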;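 also: signal is the integrated peak-minus-minimum Fluo4 fluorescence over baseline ratio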
# M3R Ca counter = activity in cells without induced RGS4 expression. shares compounds with RGS4 act. HEK293 M3R non-induced RGS4, Fluo4 calcium flux; after carbachol challenge at its EC90. inhibition, % at 10 µM. 1,100 compounds, 82% hits. AID 602283;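 active = inhibition exceeding 3 SD of buffer-only control wells, cut at about 26% in these data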;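 also: percent drop in integrated peak-minus-baseline over baseline Fluo4 ratio after carbachol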
# Numbers stand for hits; 0 = inactive; - = no result shown; ! = not active in a repeat. The list is not random: actives were taken first. Their share in the collection is about 3.5%.
SMILES,MrgX1 PAM,MrgX1 antagonist,RGS4 act,MrgX1 ag,RGS4 block,RGS4 activ val,M3R Ca counter
CCOC(=O)c1cncn1[C@@H](C)c1ccccc1,0,0,-,0,-,-,-
O=C(O)Cn1cc(/C=C2\C(=O)NC(=O)N(Cc3ccco3)C2=O)c2ccccc21,0,0,0,0,0,-,-
CCn1ccnc1CN1CCCC(C(=O)c2ccc(SC)cc2)C1 (stereo unspecified),0,0,-10,0,0,92,90
CCN(CC)S(=O)(=O)c1cccc(N=Nc2c(O)n(CC)c(=S)n(CC)c2=O)c1,0,0,0,0,0,-,-
Cc1[nH]c2ccc(OC(F)(F)F)cc2c1CCNCc1cccc([N+](=O)[O-])c1,0,0,0,0,0,-,-
Cn1cccc1/C=C1\C(=O)NC(=O)N(Cc2ccccc2)C1=O,0,0,0,0,0,-,-
Cc1ccc2c(c1)CC1(CN2C)C(=O)NC(=O)N(c2ccccc2C)C1=O (stereo unspecified),0,-8.5,0,0,0,-,-
O=C(c1ccc(Cl)cc1)C1CCCN(C2CCSCC2)C1 (stereo unspecified),0,0,-7.9,0,0,92,55
CN(CC(=O)Nc1ccccc1-c1ccccc1)C1CCCCC1,0,0,-9.6,0,0,92,55
CCc1nnc(NS(=O)(=O)c2ccc(N=Cc3c(O)n(-c4ccc(Cl)cc4)c(=O)[nH]c3=O)cc2)s1,0,0,0,0,0,-,-
CCC[N+]12CCC(CC1)C(=C(c1ccccc1)c1ccccc1)C2,0,0,-12,0,0,90,64
Cc1cccc(N2C(=O)NC(=O)/C(=C\c3ccc4c(c3)CCCN4Cc3ccccc3)C2=O)c1,12,0,0,0,0,-,-
Brc1ccc2c(c1)C(OC1CN3CCC1CC3)c1ccccc1CS2 (stereo unspecified),0,0,-14,0,0,94,90
CCOP(=O)(C#Cc1ccccc1)C(O)c1ccc(Br)cc1 (stereo unspecified),17,0,0,0,0,-,-
CC(=O)Nc1ccccc1C(=O)C(=O)Nc1cccc(C(=O)N2CCC3(CC2)OCCO3)c1,0,0,0,0,0,-,-
CC1CCN(c2cc(Br)c([N+](=O)[O-])cc2F)CC1,0,0,0,0,0,-,-
CC(C)[C@H]1C(=O)O[C@@H]2CCN3CC=C(COC(=O)[C@](C)(O)[C@]1(C)O)[C@H]23,0,0,0,0,0,-,-
Cc1c(C(c2ccc(Br)cc2)c2c(O)c3ccccc3oc2=O)c(=O)n(-c2ccccc2)n1C (stereo unspecified),0,0,0,0,0,-,-
NC(N)=N/N=C/c1cn(-c2ccccc2)nc1-c1cccs1,0,0,0,44,0,-,-
OC(c1ccccc1)(c1ccc(Cl)cc1)C1CN2CCC1CC2 (stereo unspecified),0,0,-9.1,0,0,78,57
C=C(C)[C@@]12OC3(c4ccccc4)O[C@@H]1C1[C@@H]4O[C@]4(CO)[C@@H](O)[C@]4(O)C(=O)C(C)=C[C@H]4[C@@]1(O3)[C@H](C)[C@H]2OC(=O)/C=C/C=C/c1ccccc1 (stereo partly specified),0,0,-8.6,0,0,-,-
Cc1c(C(=O)C(=O)N2CCC3(CC2)OCCO3)c2ccccc2n1C,0,0,0,0,0,-,-
Cc1ccc(-c2cc(-c3ccc(C)cc3)[n+](-c3ccc(C(=O)[O-])cc3)c(-c3ccc(C)cc3)c2)cc1,0,0,0,0,0,-,-
Clc1ccc2c(c1)C(c1ccccc1Cl)=NCc1nnc(N3CCN(CCOc4ccccc4)CC3)n1-2,0,0,0,0,0,-,-
c1ccc(C(OCCN2CCNCC2)c2ccccc2)cc1,0,0,-9.5,0,0,92,74
SMILES,MrgX1 PAM,MrgX1 antagonist,RGS4 act,MrgX1 ag,RGS4 block,RGS4 activ val,M3R Ca counter
Clc1ccc2sc(C3CCNCC3)nc2c1,0,0,0,0,0,-,-
N=C1c2ccccc2CN1c1ccc(F)c([N+](=O)[O-])c1,0,0,0,0,0,-,-
COc1cc2c(c(OC)c1OC)-c1ccc(O)c(=O)cc1[C@@H](N)CC2,0,0,-,0,-,-,-
CSc1ncc(/C=C2/C(=O)NC(=O)N(c3ccc(C)cc3)C2=O)cn1,0,0,0,0,0,-,-
OC(CC#CCN1CCCCCC1)(c1ccccc1)C1CCCC1 (stereo unspecified),0,0,-7.7,0,0,93,95
CCOc1ccc(NC(=O)CCNC(=O)N2C[C@H]3C[C@@H](C2)c2cccc(=O)n2C3)cc1,0,0,0,0,0,-,-
CCN(CC)C(=O)c1ccc2c(c1)C1C(Cl)C(Sc3ccccc3[N+](=O)[O-])CC1C(C(=O)O)N2 (stereo unspecified),0,-6.7,0,0,0,-,-
Cc1ccc(-c2nc3ccccc3c(=O)n2-c2cccc(C)n2)cc1,0,0,-10,0,0,48,84
Cc1ccc(C(C)C)c(OCC#CCN2CCCC2)c1,0,0,-9.1,0,0,91,41
CCC(C)n1c(O)c(C=NCC2CCCO2)c(=O)[nH]c1=S (stereo unspecified),0,0,-10,0,0,-,-
CC(C)[N+]12CCC(CC1)C(C(O)(c1ccccc1)c1ccccc1)C2 (stereo unspecified),0,0,-8.4,0,0,-,-
Cc1ccccc1C(O)(Cc1ccccc1)C1CN2CCC1CC2 (stereo unspecified),0,0,-8.2,0,0,92,88
CCCCn1c(O)c(/C=N/NC(=O)c2ccncc2)c(=O)[nH]c1=O,0,0,0,0,0,-,-
CC1CCCC(C)N1/N=C/c1c[nH]c2ccc(Br)cc12 (stereo unspecified),12,0,0,0,0,-,-
c1csc(CN2CCNCC2)c1,0,0,0,0,0,-,-
O=C(c1ccc(F)cc1)C(Cc1ccccc1)N1CCCCC1 (stereo unspecified),0,0,0,0,0,-,-
CCCn1ncc(CN2CCCC(C(=O)c3cccc(OC)c3)C2)c1C (stereo unspecified),0,0,-9.1,0,0,91,70
COc1cccc(CNC2CN3CCC2CC3)c1OC (stereo unspecified),0,0,-7.7,0,0,56,26
Cc1ccc(CNC2=NCCS2)cc1,0,0,0,0,0,-,-
O=C(c1cccs1)C1CN2CCC1CC2 (stereo unspecified),0,0,-9.3,0,0,60,0
CCc1ccc(NP(=O)(Oc2ccccc2F)Oc2ccccc2F)cc1,0,0,0,0,0,-,-
CC[N+](CC)(CC)CC,0,0,0,0,0,-,-
CCOc1cccc(CNCCc2c(C)[nH]c3ccc(OC(F)(F)F)cc23)c1O,0,-5.3,-8.9,0,0,90,90
